Data reported in ChEMBL document CHEMBL5058577, “EUbOPEN Chemogenomics Library 2 (Multiplex)” (2022).

Test system: Fibroblast
Assay: Multiplex assay against human fibroblast
Assay type: toxicity, cell-based
Summary of the method: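 Live cells were stained at seeding with Hoechst33342, BioTracker Green Microtubule Cytoskeleton Dye, MitoTracker Red and Annexin V Alexa Fluor 680, then imaged on a CQ1 microscope at 37°C and 5% CO2 after compound addition. CellPathfinder machine-learning gating split cells into Hoechst high-intensity objects or normal cells. Normal cells were split into healthy, pyknosed or fragmented nuclei, and pyknosed cells into mitotic or apoptotic. Tubulin, mitochondrial-mass and membrane-permeability phenotypes are per cents of healthy-nucleus cells.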

[1] = 12 h, 1 µM, compound concentration 1 uM, replicate 1
[2] = 12 h, 1 µM, compound concentration 1 uM, replicate 2
[3] = 12 h, 10 µM, compound concentration 10 uM, replicate 1
[4] = 12 h, 10 µM, compound concentration 10 uM, replicate 2
[5] = 24 h, 1 µM, compound concentration 1 uM, replicate 1
[6] = 24 h, 1 µM, compound concentration 1 uM, replicate 2
[7] = 24 h, 10 µM, compound concentration 10 uM, replicate 1
[8] = 24 h, 10 µM, compound concentration 10 uM, replicate 2
[9] = 48 h, 1 µM, compound concentration 1 uM, replicate 1
[10] = 48 h, 1 µM, compound concentration 1 uM, replicate 2
[11] = 48 h, 10 µM, compound concentration 10 uM, replicate 1
[12] = 48 h, 10 µM, compound concentration 10 uM, replicate 2

COC[C@@H](c1ccc(C(F)(F)F)cc1)N1CCN(C2(C)CCN(C(=O)c3c(C)ncnc3C)CC2)C[C@@H]1C.O=C(O)/C=C\C(=O)O [VICRIVIROC MALEATE]
Population Apoptotic (%) [1]: 36% | Population Fragmented Nuclei (%) [1]: 23% | Population Healthy Nuclei (%) [1]: 53% | Population Hoechst High Intensity Objects (%) [1]: 4% | Population Membrane Permeable-Phenotype (%) [1]: 2% | Population Mitochondria Different-Phenotype (%) [1]: 11% | Population Mitotic Cells (%) [1]: 63% | Population Normal (%) [1]: 95% | Population Pyknosed Nuclei (%) [1]: 22% | Population Tubulin-Different-Phenotype (%) [1]: 16% | Total Cell Count [1]: 138 | Population Healthy Nuclei (%) [2]: 51% | Population Membrane Permeable-Phenotype (%) [2]: 5% | Population Mitochondria Different-Phenotype (%) [2]: 13% | Population Pyknosed Nuclei (%) [2]: 25% | Population Tubulin-Different-Phenotype (%) [2]: 41% | Total Cell Count [2]: 190 | Population Apoptotic (%) [3]: 58% | Population Fragmented Nuclei (%) [3]: 26% | Population Healthy Nuclei (%) [3]: 59% | Population Hoechst High Intensity Objects (%) [3]: 17% | Population Membrane Permeable-Phenotype (%) [3]: 2% | Population Mitochondria Different-Phenotype (%) [3]: 4% | Population Mitotic Cells (%) [3]: 41% | Population Normal (%) [3]: 82% | Population Pyknosed Nuclei (%) [3]: 14% | Population Tubulin-Different-Phenotype (%) [3]: 45% | Total Cell Count [3]: 208 | Population Apoptotic (%) [4]: 33% | Population Fragmented Nuclei (%) [4]: 48% | Population Healthy Nuclei (%) [4]: 33% | Population Hoechst High Intensity Objects (%) [4]: 20% | Population Membrane Permeable-Phenotype (%) [4]: 12% | Population Mitotic Cells (%) [4]: 66% | Population Normal (%) [4]: 79% | Population Pyknosed Nuclei (%) [4]: 18% | Population Tubulin-Different-Phenotype (%) [4]: 67% | Total Cell Count [4]: 186 | Population Apoptotic (%) [5]: 66% | Population Fragmented Nuclei (%) [5]: 21% | Population Healthy Nuclei (%) [5]: 57% | Population Hoechst High Intensity Objects (%) [5]: 3% | Population Membrane Permeable-Phenotype (%) [5]: 1% | Population Mitochondria Different-Phenotype (%) [5]: 7% | Population Mitotic Cells (%) [5]: 33% | Population Normal (%) [5]: 96% | Population Pyknosed Nuclei (%) [5]: 20% | Population Tubulin-Different-Phenotype (%) [5]: 18% | Total Cell Count [5]: 138 | Population Apoptotic (%) [6]: 30% | Population Fragmented Nuclei (%) [6]: 28% | Population Healthy Nuclei (%) [6]: 50% | Population Membrane Permeable-Phenotype (%) [6]: 8% | Population Mitochondria Different-Phenotype (%) [6]: 20% | Population Mitotic Cells (%) [6]: 69% | Population Pyknosed Nuclei (%) [6]: 21% | Population Tubulin-Different-Phenotype (%) [6]: 41% | Total Cell Count [6]: 204 | Population Apoptotic (%) [7]: 73% | Population Fragmented Nuclei (%) [7]: 23% | Population Healthy Nuclei (%) [7]: 64% | Population Hoechst High Intensity Objects (%) [7]: 12% | Population Membrane Permeable-Phenotype (%) [7]: 0% | Population Mitochondria Different-Phenotype (%) [7]: 5% | Population Mitotic Cells (%) [7]: 26% | Population Normal (%) [7]: 87% | Population Pyknosed Nuclei (%) [7]: 11% | Population Tubulin-Different-Phenotype (%) [7]: 42% | Total Cell Count [7]: 196 | Population Apoptotic (%) [8]: 42% | Population Fragmented Nuclei (%) [8]: 46% | Population Healthy Nuclei (%) [8]: 39% | Population Hoechst High Intensity Objects (%) [8]: 21% | Population Membrane Permeable-Phenotype (%) [8]: 8% | Population Mitochondria Different-Phenotype (%) [8]: 12% | Population Mitotic Cells (%) [8]: 57% | Population Normal (%) [8]: 78% | Population Pyknosed Nuclei (%) [8]: 14% | Population Tubulin-Different-Phenotype (%) [8]: 60% | Total Cell Count [8]: 183 | Population Apoptotic (%) [9]: 59% | Population Fragmented Nuclei (%) [9]: 21% | Population Healthy Nuclei (%) [9]: 56% | Population Hoechst High Intensity Objects (%) [9]: 3% | Population Membrane Permeable-Phenotype (%) [9]: 0% | Population Mitochondria Different-Phenotype (%) [9]: 7% | Population Mitotic Cells (%) [9]: 40% | Population Normal (%) [9]: 96% | Population Pyknosed Nuclei (%) [9]: 21% | Population Tubulin-Different-Phenotype (%) [9]: 34% | Total Cell Count [9]: 127 | Population Apoptotic (%) [10]: 53% | Population Fragmented Nuclei (%) [10]: 33% | Population Healthy Nuclei (%) [10]: 50% | Population Hoechst High Intensity Objects (%) [10]: 5% | Population Membrane Permeable-Phenotype (%) [10]: 9% | Population Mitochondria Different-Phenotype (%) [10]: 19% | Population Mitotic Cells (%) [10]: 46% | Population Normal (%) [10]: 95% | Population Pyknosed Nuclei (%) [10]: 15% | Population Tubulin-Different-Phenotype (%) [10]: 58% | Total Cell Count [10]: 180 | Population Apoptotic (%) [11]: 73% | Population Fragmented Nuclei (%) [11]: 23% | Population Healthy Nuclei (%) [11]: 65% | Population Hoechst High Intensity Objects (%) [11]: 14% | Population Membrane Permeable-Phenotype (%) [11]: 0% | Population Mitochondria Different-Phenotype (%) [11]: 5% | Population Mitotic Cells (%) [11]: 26% | Population Normal (%) [11]: 85% | Population Pyknosed Nuclei (%) [11]: 10% | Population Tubulin-Different-Phenotype (%) [11]: 48% | Total Cell Count [11]: 206 | Population Apoptotic (%) [12]: 53% | Population Fragmented Nuclei (%) [12]: 54% | Population Healthy Nuclei (%) [12]: 35% | Population Hoechst High Intensity Objects (%) [12]: 20% | Population Membrane Permeable-Phenotype (%) [12]: 9% | Population Mitochondria Different-Phenotype (%) [12]: 10% | Population Mitotic Cells (%) [12]: 46% | Population Normal (%) [12]: 79% | Population Pyknosed Nuclei (%) [12]: 9% | Population Tubulin-Different-Phenotype (%) [12]: 61% | Total Cell Count [12]: 193
